Source: PubChem BioAssay (several laboratories)
Compounds with a hit are over-represented: about 1.7% of the library has one in this group of screens.
HNF4A DNA FP = change in binding of human HNF4 alpha to DNA | HNF4a-FITC DNA binding, fluorescence polarization, 1 h | activity change, % at 10 µM | 360,000 tested, 0.3% active; in the data active means activity change above about 30%, passing the limit was not always enough
TPT1 inhibitor = blocks Candida albicans tRNA 2'-phosphotransferase. recombinant caTPT1, FP RNA substrate dephosphorylation. AID 1962. inhibition, % at 5 µM. 300,000 tested, 0.81% active;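 active means inhibition above the mean of all tested compounds plus 3 SD, set per screening campaign, cut at about 24% in these data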;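 further: plate controls were DMSO alone for no effect and ferristatin control at 100 nM for full effect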
CSN deneddyl inh = CSN deneddylation inhibition; inhibition, % at 12.5 µM; 360,000 tested, 0.38% active; Q92905; AID 651999; Purified CSN, SCF-Nedd8-OG deneddylation, fluorescence polarization;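 active means pattern-corrected inhibition above about 35%, with an unprinted fluorescence ratio check between 0.5 and 1.5, limit read from the data, passing the limit was not always enough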;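 further: 0% = enzyme with substrate and 100% = substrate without enzyme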
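Assay system: purified human Csn5 enzyme expressed in HEK293T cells; measure: % inhibition; also added: SCFSkp2-Nedd8OG substrate at 10 nM final; technique: fluorescence polarization; times: reaction 90 min, room temperature; medium: Tris buffer pH 7.5, NaCl, DTT, Tween-20, trehalose, ovalbumin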
IDE inh = inhibits human insulin-degrading enzyme in HEK cells; inhibition, % at 5.59 µM; AID 434962; 320,000 tested, 0.41% active; P14735; FAbetaB cleavage, fluorescence polarization;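 active means percent inhibition above the average of all tested compounds plus 3 SD, set per screening campaign, cut at about 16% in these data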;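 further: IDE supplied by intact live HEK cells; FP after avidin binding of uncleaved biotin substrate so inhibition keeps polarization high; 0% = DMSO wells and 100% = 60 µM reference IDE inhibitor Ii1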
Rpn11 block = inhibitors of human proteasome Rpn11; O00487; human 26S proteasome, Ub4-pepOG fluorescence polarization; 20S core pre-blocked with epoxomicin; inhibition, % at 20 µM; 360,000 tested, 0.59% active;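 active means inhibition at 20 µM, scaled to each plate's controls, above about 33%, limit read from the data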
IDE act = boosts human insulin-degrading enzyme activity in HEK cells; P14735; FAbeta-B cleavage, fluorescence polarization; 0% vehicle, 100% cell-free pure enzyme wells; activation, % at 5.96 µM; 340,000 tested, 0.073% active;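 active means activation above the mean of all tested compounds plus 3 SD, set per screening campaign, cut at about 17% in these data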
caTPT1 confirm = TPT1 (C. albicans) inhibition, confirmation | recombinant caTPT1, fluorescence polarization, RNase T1 coupled | 2,400 tested, 74% active | inhibition, % at 5 µM | shares compounds with TPT1 inhibitor | AID 2149;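 active means inhibition above the primary screen limit, the mean inhibition of all tested compounds plus 3 SD, cut at about 25% in these data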
RNase T1 counter = blocks Aspergillus oryzae RNase T1, a TPT1 counter-screen; shares compounds with TPT1 inhibitor; AID 2153; 2,400 tested, 83% active; RNase T1 cleavage, fluorescence polarization, 1536-well; inhibition, % at 5 µM;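 active means inhibition above the solvent-only control well mean plus 3 SD, limit set per screening run, cut at about 23% in these data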;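 further: plate controls were DMSO wells with enzyme for no effect and wells without RNase T1 for full effect; inhibitors block cleavage so intact labeled substrate keeps polarization high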
IDE inh confirm = cellular human IDE inhibition, confirmation. shares compounds with IDE inh. HEK cells, FAbetaB cleavage, fluorescence polarization. inhibition, % at 5.59 µM. 1,200 tested, 51% active. AID 435028;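 active means mean inhibition across triplicate wells above the cutoff set by the earlier primary insulin-degrading enzyme screen, cut at about 16% in these data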;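 further: 0% = DMSO wells and 100% = 60 µM reference IDE inhibitor Ii1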
HEK293 tox = kills HEK cells in IDE inhibitor counter-screen; HEK293 cytotoxicity, ATP luminescence; inhibition, % at 5.59 µM; 1,200 tested, 28% active; shares compounds with IDE inh; in the data active means inhibition above about 22%;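 further: 0% = vehicle wells and 100% = reference cytotoxic drug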
Rpn11 confirm = confirmation of human proteasome Rpn11 inhibitors. shares compounds with Rpn11 block. purified human 26S proteasome, Ub4-pepOG fluorescence polarization; proteasome pretreated with epoxomicin. inhibition, % at 20 µM. 1,900 tested, 29% active. AID 602318
MMP-2 counter-1 = counter-screen for RPN11 inhibitors: inhibition of human MMP-2; shares compounds with Rpn11 block; 1,900 tested, 4% active; recombinant MMP-2, FRET peptide cleavage fluorescence; inhibition, % at 20 µM;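 further: human MMP-2 activated beforehand with APMA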
Thrombin FP = blocks bovine thrombin, flagging nonselective RPN11 hits | shares compounds with Rpn11 block | bovine thrombin cleavage of Ub4-pepOG, fluorescence polarization | inhibition, % at 20 µM | 1,900 tested, 13% active | AID 602333;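 active means mean inhibition at least 40% at 20 µM, or signal 3 deviations below plate average, so some actives read negative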;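 further: plate controls were thrombin with DMSO for no effect and buffer wells lacking thrombin for full effect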
Target sequence (P00735 whole entry, looked up): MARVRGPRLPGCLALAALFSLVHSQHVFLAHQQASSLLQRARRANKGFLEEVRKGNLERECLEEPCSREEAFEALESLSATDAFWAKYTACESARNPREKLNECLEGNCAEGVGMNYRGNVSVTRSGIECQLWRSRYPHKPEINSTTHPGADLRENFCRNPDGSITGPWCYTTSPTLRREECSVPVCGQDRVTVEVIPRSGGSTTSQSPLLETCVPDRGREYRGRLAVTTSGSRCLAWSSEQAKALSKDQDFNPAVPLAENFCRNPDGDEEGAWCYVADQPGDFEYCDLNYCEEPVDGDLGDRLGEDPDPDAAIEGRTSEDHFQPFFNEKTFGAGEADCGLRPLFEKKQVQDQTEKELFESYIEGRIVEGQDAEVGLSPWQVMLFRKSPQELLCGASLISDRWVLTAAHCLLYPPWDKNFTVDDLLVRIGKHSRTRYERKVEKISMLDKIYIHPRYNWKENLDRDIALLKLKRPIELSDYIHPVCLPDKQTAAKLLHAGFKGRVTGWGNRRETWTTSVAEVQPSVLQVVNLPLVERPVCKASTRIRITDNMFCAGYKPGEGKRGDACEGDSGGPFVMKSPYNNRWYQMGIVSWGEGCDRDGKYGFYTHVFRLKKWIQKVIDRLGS
CSN deneddyl val = Csn5 (human) deneddylation inhibition, single-concentration validation. Csn5 deneddylation of SCF-Nedd8OG, fluorescence polarization, 90 min. 540 tested, 62% active. shares compounds with CSN deneddyl inh. inhibition, % at 16.6 µM; in the data active means inhibition above about 50%;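 further: 0% = DMSO with enzyme and 100% = no enzyme wells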
MMP-2 counter-2 = counter-screen for CSN deneddylation inhibitors: human MMP-2 inhibition; shares compounds with CSN deneddyl inh; recombinant MMP-2, FRET substrate fluorescence, 60 min; inhibition, % at 16.6 µM; 540 tested, 33% active; AID 720655;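 active means corrected plate-normalized z-score of 5 or more, or -5 or less, or inhibition of 15% or more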;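 further: plate controls were DMSO wells with enzyme for no effect and buffer wells lacking MMP-2 for full effect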
Thrombin counter = counter-screen for CSN deneddylation inhibitors: bovine thrombin inhibition; shares compounds with CSN deneddyl inh; bovine thrombin cleavage of Ub4-pepOG, fluorescence polarization; AID 720656; 540 tested, 49% active; inhibition, % at 16.6 µM;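 active means inhibition at or above a set limit, with a fluorescence interference ratio between 0.5 and a set maximum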
Numbers without * were called inactive; nt = no result shown. Unless noted, no stated cut-off is given here; in the data, active means inhibition above about 40%; inactive means the rest.

SMILES | HNF4A DNA FP | TPT1 inhibitor | CSN deneddyl inh | IDE inh | Rpn11 block | IDE act | caTPT1 confirm | RNase T1 counter | CSN deneddyl val | MMP-2 counter-2 | Thrombin counter | others
COc1cccc(NC(=O)CN(C)C(=O)c2cccnc2Sc2ccc(C)c(C)c2)c1 | 0 | 2 | -4 | 0 | 2 | 3 | nt | nt | nt | nt | nt
CCOc1cc(/C=C2\SC(=S)N(Nc3ccccc3)C2=O)ccc1O | 32 | 34* | 37* | 53* | 82* | -78 | 37* | 50* | 75* | 9 | 61* | IDE inh confirm=128*;HEK293 tox=7;Rpn11 confirm=72*;MMP-2 counter-1=24;Thrombin FP=79*
CC(=O)C1=NOC2C(=O)N(c3ccc(Cl)cc3)C(=O)C12 (stereo not given) | 2 | -1 | 4 | -1 | 0 | -1 | nt | nt | nt | nt | nt
COc1ccc2nc(N3C(=O)/C(=C/c4ccccc4)NC3=S)sc2c1 | 108 | 111* | 95* | 12 | nt | -5 | 115* | 119* | 92* | -12 | 74*
O=[N+]([O-])c1ccccc1S(=O)(=O)N1CCN(c2ccc(F)cc2)CC1 | -1 | 5 | -2 | 2 | 1 | 4 | nt | nt | nt | nt | nt
CC(=O)Nc1ccc(S(=O)(=O)Nc2nc3ccccc3nc2Nc2ccc(C(=O)O)c(O)c2)cc1 | -30 | nt | 52 | 1 | -51 | 5 | nt | nt | nt | nt | nt
CN(C)c1ccc(/C=C2\CCC/C(=C\c3ccccc3)C2=O)cc1 | 106 | 104* | 73* | 7 | nt | -6 | 111* | 109* | 91* | -9 | 36*
COCCn1c(SCc2nc3sc(C(=O)OC)c(C)c3c(=O)[nH]2)nc2ccccc21 | 17 | 26* | 15 | -1 | 50* | 5 | 24 | 33* | nt | nt | nt | Rpn11 confirm=20;MMP-2 counter-1=-45;Thrombin FP=19
C[n+]1cc(C(=O)N2CCCCC2)ccc1/C=C/c1c[nH]c2ccccc12 | 147 | 132* | 149 | 27* | nt | -38 | 109* | 109* | nt | nt | nt | IDE inh confirm=40*;HEK293 tox=14
CC(OC(=O)/C(C#N)=C/c1ccc(N(C)C)cc1)C(=O)N(C)c1ccccc1 (stereo not given) | 107* | 121* | 71* | 16* | nt | -26 | 130* | 132* | 62* | -20 | 73* | IDE inh confirm=31*;HEK293 tox=12
COc1cc(/C=C2\SC(c3ccc(C)cc3)=NC2=O)ccc1O | 78* | 80* | 72* | 8 | 142* | -11 | 98* | 101* | -11 | 0 | 50*
CCOC(=O)c1cccc(-n2cccc2/C=C2\NC(=O)N(CC(=O)O)C2=O)c1 | 4 | nt | 1 | 7 | 0 | 1 | nt | nt | nt | nt | nt
O=C(CNC(=O)c1ccc2c(c1)OCO2)N/N=C/c1cc(Br)ccc1O | -1 | -4 | 0 | 0 | -8 | 1 | nt | nt | nt | nt | nt
Cc1cc(Cl)cc(C)c1OCC(=O)N1CCN(c2ncccn2)CC1 | 1 | nt | -6 | -6 | 2 | 4 | nt | nt | nt | nt | nt
